{
  "source": "ChEMBL document CHEMBL4028914",
  "about": "“Structure-Based Design of 6-Chloro-4-aminoquinazoline-2-carboxamide Derivatives as Potent and Selective p21-Activated Kinase 4 (PAK4) Inhibitors” (J Med Chem, 2018)",
  "key": {"[1]": {"experiment": "Half life in Sprague-Dawley rat at 2 mg/kg, iv by LC-MS/MS method", "format": "ADME, organism-based", "conditions": "in vivo", "outline": "(§1)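 Single intravenous dose of 2 mg/kg given to Sprague-Dawley rats. Values are the mean ± SD of three independent determinations.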"}, "[2]": {"experiment": "Stability in Sprague-Dawley rat blood plasma assessed as compound remaining at 2 uM measured after 120 mins by LC-MS/MS method", "format": "ADME, cell-free", "conditions": "read-out: Stability"}, "[3]": {"experiment": "Distribution coefficient, logD of the compound at pH 7.4 by UV-metric method", "format": "physicochemical", "conditions": "octanol/water"}, "[4]": {"experiment": "Dissociation constant, pKa of compound", "format": "physicochemical"}, "[5]": {"experiment": "Partition coefficient, log P of the compound by UV-metric method", "format": "physicochemical", "conditions": "octanol/water"}, "[6]": {"experiment": "Solubility of the compound in DMSO by UV-metric method", "format": "physicochemical"}, "[7]": {"experiment": "Clearance in Sprague-Dawley rat at 2 mg/kg, iv by LC-MS/MS method", "format": "ADME, organism-based", "conditions": "in vivo", "outline": "as §1"}, "[8]": {"experiment": "Stability in human liver microsomes assessed as compound remaining at 1 uM in absence of NADPH regenerating system measured after 1 hr by LC-MS/MS method", "format": "ADME, microsome", "conditions": "read-out: Stability", "outline": "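Liver microsomal incubation ran for 60 min without the NADPH regenerating system, which was replaced by buffer. Read-out was percent compound remaining.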"}, "[9]": {"experiment": "Intrinsic clearance in human liver microsomes at 1 uM measured after 1 hr by LC-MS/MS method", "format": "ADME, microsome", "conditions": "read-out: CLH"}, "[10]": {"experiment": "Initial concentration in Sprague-Dawley rat at 2 mg/kg, iv by LC-MS/MS method", "format": "ADME, organism-based", "conditions": "in vivo", "outline": "as §1"}, "[11]": {"molecular_target": "Voltage-gated inwardly rectifying potassium channel KCNH2 (Homo sapiens, UniProt Q12809)", "sequence (Q12809 whole entry)": "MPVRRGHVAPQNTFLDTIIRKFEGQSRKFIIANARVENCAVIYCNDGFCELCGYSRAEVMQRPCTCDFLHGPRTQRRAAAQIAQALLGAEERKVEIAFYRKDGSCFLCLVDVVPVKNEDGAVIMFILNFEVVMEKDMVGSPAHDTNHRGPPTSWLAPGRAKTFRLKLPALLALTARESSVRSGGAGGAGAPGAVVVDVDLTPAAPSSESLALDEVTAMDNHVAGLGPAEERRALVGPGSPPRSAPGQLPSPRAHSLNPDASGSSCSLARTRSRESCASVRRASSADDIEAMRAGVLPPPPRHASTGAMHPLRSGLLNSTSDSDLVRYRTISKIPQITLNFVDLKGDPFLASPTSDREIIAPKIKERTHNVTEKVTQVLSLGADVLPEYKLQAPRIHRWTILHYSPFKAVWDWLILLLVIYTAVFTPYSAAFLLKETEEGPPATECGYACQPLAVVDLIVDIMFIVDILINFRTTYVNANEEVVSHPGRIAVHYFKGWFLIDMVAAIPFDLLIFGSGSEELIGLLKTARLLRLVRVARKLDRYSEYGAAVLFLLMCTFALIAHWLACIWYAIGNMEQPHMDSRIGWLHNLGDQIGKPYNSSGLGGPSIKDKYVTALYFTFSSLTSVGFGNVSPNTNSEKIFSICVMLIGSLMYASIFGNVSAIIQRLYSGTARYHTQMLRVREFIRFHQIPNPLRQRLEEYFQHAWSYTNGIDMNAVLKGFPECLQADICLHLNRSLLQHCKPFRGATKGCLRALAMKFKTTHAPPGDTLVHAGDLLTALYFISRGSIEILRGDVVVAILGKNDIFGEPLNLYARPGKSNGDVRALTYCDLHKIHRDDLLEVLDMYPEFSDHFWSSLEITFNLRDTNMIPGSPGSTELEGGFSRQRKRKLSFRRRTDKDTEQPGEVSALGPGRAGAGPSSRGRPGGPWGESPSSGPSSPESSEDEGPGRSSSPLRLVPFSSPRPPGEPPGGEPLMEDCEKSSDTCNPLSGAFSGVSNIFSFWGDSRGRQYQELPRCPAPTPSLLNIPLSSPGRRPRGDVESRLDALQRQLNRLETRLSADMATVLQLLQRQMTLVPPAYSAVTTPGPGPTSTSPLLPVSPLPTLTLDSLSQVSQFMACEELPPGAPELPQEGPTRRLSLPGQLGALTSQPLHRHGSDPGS", "experiment": "Inhibition of human ERG by Qpatch assay", "outline": "(§2)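 hERG current was recorded by automated patch clamp (Qpatch 16×) in CHO cells expressing hERG.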"}, "[12]": {"experiment": "AUC (0 to t) in Sprague-Dawley rat at 2 mg/kg, iv by LC-MS/MS method", "format": "ADME, organism-based", "conditions": "in vivo", "outline": "as §1"}, "[13]": {"experiment": "Stability in Sprague-Dawley rat blood plasma assessed as compound remaining at 2 uM measured after 60 mins by LC-MS/MS method", "format": "ADME, cell-free", "conditions": "read-out: Stability"}, "[14]": {"molecular_target": "T1, CYP1A2 (Homo sapiens, UniProt P05177)", "T1 sequence (P05177 whole entry)": "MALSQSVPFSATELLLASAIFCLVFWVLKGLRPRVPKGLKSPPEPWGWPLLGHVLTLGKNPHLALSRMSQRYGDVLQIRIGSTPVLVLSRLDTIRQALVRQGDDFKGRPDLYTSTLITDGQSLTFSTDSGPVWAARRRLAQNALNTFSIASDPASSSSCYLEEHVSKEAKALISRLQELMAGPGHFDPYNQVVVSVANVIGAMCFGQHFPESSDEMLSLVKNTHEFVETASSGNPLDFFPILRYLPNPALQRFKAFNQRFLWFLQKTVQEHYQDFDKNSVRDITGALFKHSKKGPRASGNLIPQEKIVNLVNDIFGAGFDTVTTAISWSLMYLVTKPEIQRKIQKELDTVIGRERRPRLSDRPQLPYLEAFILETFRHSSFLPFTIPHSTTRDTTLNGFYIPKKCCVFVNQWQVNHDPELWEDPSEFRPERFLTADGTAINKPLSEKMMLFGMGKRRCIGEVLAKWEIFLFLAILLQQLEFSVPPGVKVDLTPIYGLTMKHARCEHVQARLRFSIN", "experiment": "Inhibition of CYP1A2 in human liver microsomes at 10 uM using phenacetin as the substrate preincubated for 10 mins followed by NADPH addition measured after 10 mins by LC-MS/MS method", "format": "ADME", "conditions": "probe phenacetin", "outline": "(§3)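 Each CYP isoform was tested at 10 μM compound. Positive controls: α-naphthoflavone (CYP1A2), sulfaphenazole (CYP2C9), ticlopidine (CYP2C19), quinidine (CYP2D6), ketoconazole (CYP3A4).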"}, "[15]": {"experiment": "Aqueous solubility of the compound at pH 7.4 by UV-metric method", "format": "physicochemical"}, "[16]": {"experiment": "Volume of distribution at steady state in Sprague-Dawley rat at 2 mg/kg, iv by LC-MS/MS method", "format": "ADME, organism-based", "conditions": "in vivo, read-out: Vdss", "outline": "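Sprague-Dawley rats receive a single intravenous dose of 2 mg/kg. Pharmacokinetic parameters derived are C0, clearance, Vss, T1/2, AUC(0−t) and AUC(0−∞). Values are averages of three independent determinations, reported as mean ± SD.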"}, "[17]": {"experiment": "Intrinsic clearance in rat liver microsomes at 1 uM measured after 1 hr by LC-MS/MS method", "format": "ADME, microsome", "conditions": "read-out: CLH"}, "[18]": {"experiment": "Stability in rat liver microsomes assessed as compound remaining at 1 uM in absence of NADPH regenerating system measured after 1 hr by LC-MS/MS method", "format": "ADME, microsome", "conditions": "read-out: Stability", "outline": "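Control incubation with rat liver microsomes: buffer replaces the NADPH regenerating system for the whole 60 min incubation. Read-out is percent of parent compound remaining.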"}, "[19]": {"experiment": "Half life in rat liver microsomes at 1 uM preincubated for 10 mins followed by NADPH addition measured after 1 hr by LC-MS/MS method", "format": "ADME, microsome"}, "[20]": {"experiment": "Cmax in Sprague-Dawley rat at 2 mg/kg, iv by LC-MS/MS method", "format": "ADME, organism-based", "parameters": "dose 2 mg/kg, route intravenous", "conditions": "in vivo", "outline": "as §1"}, "[21]": {"experiment": "Intrinsic clearance in rat liver at 1 uM measured after 1 hr by LC-MS/MS method", "format": "ADME, tissue-based", "conditions": "read-out: CLH"}, "[22]": {"experiment": "Stability in rat liver microsomes assessed as compound remaining at 1 uM preincubated for 10 mins followed by NADPH addition measured after 1 hr by LC-MS/MS method", "format": "ADME, microsome", "conditions": "read-out: Stability"}, "[23]": {"experiment": "AUC (0 to infinity) in Sprague-Dawley rat at 2 mg/kg, iv by LC-MS/MS method", "format": "ADME, organism-based", "parameters": "dose 2 mg/kg, route intravenous, time infinity", "conditions": "in vivo", "outline": "as §1"}, "[24]": {"experiment": "Intrinsic clearance in human liver at 1 uM measured after 1 hr by LC-MS/MS method", "format": "ADME, tissue-based", "conditions": "read-out: CLH"}, "[25]": {"experiment": "Stability in human liver microsomes assessed as compound remaining at 1 uM preincubated for 10 mins followed by NADPH addition measured after 1 hr by LC-MS/MS method", "format": "ADME, microsome", "conditions": "read-out: Stability"}, "[26]": {"molecular_target": "CYP2C9 (Homo sapiens, UniProt P11712)", "sequence (P11712 whole entry)": "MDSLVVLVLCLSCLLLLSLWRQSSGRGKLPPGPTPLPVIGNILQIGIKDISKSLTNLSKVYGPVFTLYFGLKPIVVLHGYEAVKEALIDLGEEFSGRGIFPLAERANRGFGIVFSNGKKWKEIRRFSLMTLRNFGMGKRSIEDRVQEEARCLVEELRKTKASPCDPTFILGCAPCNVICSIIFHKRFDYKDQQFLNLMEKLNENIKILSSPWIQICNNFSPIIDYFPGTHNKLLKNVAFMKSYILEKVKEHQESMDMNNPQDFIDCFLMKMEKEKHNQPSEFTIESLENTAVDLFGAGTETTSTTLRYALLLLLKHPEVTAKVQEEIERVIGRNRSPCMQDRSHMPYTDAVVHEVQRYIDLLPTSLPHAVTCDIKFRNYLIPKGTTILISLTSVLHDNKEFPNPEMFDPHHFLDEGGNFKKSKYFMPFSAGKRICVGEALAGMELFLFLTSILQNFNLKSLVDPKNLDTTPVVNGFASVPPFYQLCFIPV", "experiment": "Inhibition of CYP2C9 in human liver microsomes at 10 uM using diclofenac as substrate preincubated for 10 mins followed by NADPH addition measured after 10 mins by LC-MS/MS method", "format": "ADME", "conditions": "probe diclofenac", "outline": "as §3"}, "[27]": {"experiment": "Aqueous solubility of the compound at pH 2.0 by UV-metric method", "format": "physicochemical"}, "[28]": {"molecular_target": "CYP3A4 (Homo sapiens, UniProt P08684)", "sequence (P08684 whole entry)": "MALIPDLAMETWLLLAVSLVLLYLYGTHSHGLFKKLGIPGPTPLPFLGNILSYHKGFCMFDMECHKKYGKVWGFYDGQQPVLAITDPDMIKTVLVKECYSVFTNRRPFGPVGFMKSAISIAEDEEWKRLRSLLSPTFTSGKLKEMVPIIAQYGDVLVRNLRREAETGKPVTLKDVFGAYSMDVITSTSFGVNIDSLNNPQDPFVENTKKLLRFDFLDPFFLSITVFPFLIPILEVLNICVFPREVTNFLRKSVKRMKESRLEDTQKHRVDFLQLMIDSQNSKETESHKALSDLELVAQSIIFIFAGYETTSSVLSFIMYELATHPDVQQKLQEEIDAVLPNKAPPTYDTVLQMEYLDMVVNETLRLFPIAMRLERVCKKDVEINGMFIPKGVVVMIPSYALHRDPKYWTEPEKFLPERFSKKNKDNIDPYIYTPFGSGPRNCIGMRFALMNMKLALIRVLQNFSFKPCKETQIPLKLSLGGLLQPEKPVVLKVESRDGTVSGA", "experiment": "Inhibition of CYP3A4 in human liver microsomes at 10 uM using midozolam as substrate preincubated for 10 mins followed by NADPH addition measured after 10 mins by LC-MS/MS method", "format": "ADME", "conditions": "probe midozolam", "outline": "as §3"}, "[29]": {"molecular_target": "CYP2C19 (Homo sapiens, UniProt P33261)", "sequence (P33261 whole entry)": "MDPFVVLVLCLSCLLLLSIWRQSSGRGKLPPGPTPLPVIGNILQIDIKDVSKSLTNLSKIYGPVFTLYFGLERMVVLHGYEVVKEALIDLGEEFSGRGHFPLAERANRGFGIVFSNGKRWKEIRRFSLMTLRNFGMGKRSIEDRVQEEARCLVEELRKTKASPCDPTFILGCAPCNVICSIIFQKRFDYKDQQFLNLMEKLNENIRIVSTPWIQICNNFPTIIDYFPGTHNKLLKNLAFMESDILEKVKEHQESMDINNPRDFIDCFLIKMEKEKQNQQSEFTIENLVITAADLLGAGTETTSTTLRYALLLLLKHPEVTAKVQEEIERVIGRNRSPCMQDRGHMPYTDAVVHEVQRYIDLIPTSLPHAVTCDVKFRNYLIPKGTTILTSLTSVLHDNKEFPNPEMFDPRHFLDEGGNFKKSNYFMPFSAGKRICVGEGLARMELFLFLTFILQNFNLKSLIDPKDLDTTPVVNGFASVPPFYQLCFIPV", "experiment": "Inhibition of CYP2C19 in human liver microsomes at 10 uM using S-mephenytoin as substrate preincubated for 10 mins followed by NADPH addition measured after 10 mins by LC-MS/MS method", "format": "ADME", "conditions": "probe S-mephenytoin", "outline": "as §3"}, "[30]": {"molecular_target": "hERG (KCNH2) (Homo sapiens, UniProt Q12809)", "sequence (Q12809 whole entry)": "as the sequence (Q12809 whole entry) above", "experiment": "Inhibition of human ERG at 40 uM by Qpatch assay relative to control", "outline": "as §2"}, "[31]": {"experiment": "Half life in human liver microsomes at 1 uM preincubated for 10 mins followed by NADPH addition measured after 1 hr by LC-MS/MS method", "format": "ADME, microsome"}, "[32]": {"molecular_target": "CYP2D6 (Homo sapiens, UniProt P10635)", "sequence (P10635 whole entry)": "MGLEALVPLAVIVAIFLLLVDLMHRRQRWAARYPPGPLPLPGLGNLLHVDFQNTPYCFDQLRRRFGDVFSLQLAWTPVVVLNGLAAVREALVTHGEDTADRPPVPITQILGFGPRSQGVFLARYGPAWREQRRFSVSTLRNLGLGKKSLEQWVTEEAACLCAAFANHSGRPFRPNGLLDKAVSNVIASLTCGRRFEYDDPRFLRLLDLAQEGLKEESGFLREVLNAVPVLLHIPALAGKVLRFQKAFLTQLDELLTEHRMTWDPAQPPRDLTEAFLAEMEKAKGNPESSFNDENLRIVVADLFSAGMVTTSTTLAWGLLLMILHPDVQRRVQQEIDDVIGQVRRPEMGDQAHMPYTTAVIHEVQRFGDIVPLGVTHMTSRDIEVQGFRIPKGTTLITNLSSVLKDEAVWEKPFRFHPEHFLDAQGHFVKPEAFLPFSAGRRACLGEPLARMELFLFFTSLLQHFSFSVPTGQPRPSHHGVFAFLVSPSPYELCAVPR", "experiment": "Inhibition of CYP2D6 in human liver microsomes at 10 uM using dextromethorphan as substrate preincubated for 10 mins followed by NADPH addition measured after 10 mins by LC-MS/MS method", "format": "ADME", "conditions": "probe dextromethorphan", "outline": "as §3"}},
  "data": [
    {"smiles": "C[C@@H]1CN(C(=O)c2nc(Nc3cc(C4CC4)[nH]n3)c3cc(Cl)ccc3n2)CCN1.Cl", "values": [
      {"measurement": "half-life", "setting": "[1]", "value": 87.6, "unit": "min"},
      {"measurement": "remaining at 2 h, 2 µM", "setting": "[2]", "value": 115, "unit": "%"},
      {"measurement": "logD", "setting": "[3]", "value": 1.9},
      {"measurement": "pKa", "setting": "[4]", "value": 7.93},
      {"measurement": "logP", "setting": "[5]", "value": 2.54},
      {"measurement": "solubility", "setting": "[6]", "value": "> 30", "unit": "mM"},
      {"measurement": "clearance", "setting": "[7]", "value": 70.7, "unit": "mL/min/kg"},
      {"measurement": "remaining at 1 h, 1 µM", "setting": "[8]", "value": 103, "unit": "%"},
      {"measurement": "microsomal CLint at 1 µM", "setting": "[9]", "value": 28.7, "unit": "µL/min/mg"},
      {"measurement": "C0", "setting": "[10]", "value": 736, "unit": "ng/mL"},
      {"measurement": "IC50", "setting": "[11]", "value": "> 40", "unit": "µM"},
      {"measurement": "AUC(0-t)", "setting": "[12]", "value": 465, "unit": "ng·h/mL"},
      {"measurement": "remaining at 1 h, 2 µM", "setting": "[13]", "value": 110, "unit": "%"},
      {"measurement": "inhibition at 10 min, 10 µM", "setting": "[14]", "value": 17.2, "unit": "%"},
      {"measurement": "solubility", "setting": "[15]", "value": "> 10000", "unit": "µg/mL"},
      {"measurement": "Vd", "setting": "[16]", "value": 6.43, "unit": "L/kg"},
      {"measurement": "microsomal CLint at 1 µM", "setting": "[17]", "value": 33.2, "unit": "µL/min/mg"},
      {"measurement": "remaining at 1 h, 1 µM", "setting": "[18]", "value": 97, "unit": "%"},
      {"measurement": "half-life at 1 µM", "setting": "[19]", "value": 41.8, "unit": "min"},
      {"measurement": "Cmax", "setting": "[20]", "value": 736, "unit": "ng/mL"},
      {"measurement": "CLint scaled at 1 µM", "setting": "[21]", "value": 59.7, "unit": "mL/min/kg"},
      {"measurement": "remaining at 1 h, 1 µM", "setting": "[22]", "value": 36.9, "unit": "%"},
      {"measurement": "AUC(0-inf)", "setting": "[23]", "value": 472, "unit": "ng·h/mL"},
      {"measurement": "CLint scaled at 1 µM", "setting": "[24]", "value": 25.8, "unit": "mL/min/kg"},
      {"measurement": "remaining at 1 h, 1 µM", "setting": "[25]", "value": 41.9, "unit": "%"},
      {"measurement": "inhibition at 10 min, 10 µM", "setting": "[26]", "value": 15.1, "unit": "%"},
      {"measurement": "solubility", "setting": "[27]", "value": "> 10000", "unit": "µg/mL"},
      {"measurement": "inhibition at 10 min, 10 µM", "setting": "[28]", "value": 2.3, "unit": "%"},
      {"measurement": "inhibition at 10 min, 10 µM", "setting": "[29]", "value": 12.2, "unit": "%"},
      {"measurement": "inhibition at 40 µM", "setting": "[30]", "value": 42, "unit": "%"},
      {"measurement": "half-life at 1 µM", "setting": "[31]", "value": 48.4, "unit": "min"},
      {"measurement": "inhibition at 10 min, 10 µM", "setting": "[32]", "value": 1.8, "unit": "%"}
    ]}
  ]
}
